Data published in ChEMBL document CHEMBL4715745, “Synthesis and biological evaluation of novel FK228 analogues as potential isoform selective HDAC inhibitors” (Eur J Med Chem, 2016).

Assays:
ACHN = experiment: Growth inhibition of human ACHN cells measured after 48 hrs by sulforhodamine B assay; format: functional
Procedure, shortened: (§1)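 Panel of 39 human cancer cell lines tested at the Japanese Foundation for Cancer Research. Five concentrations per compound, spanning 10⁻¹¹–10⁻⁷ M, 10⁻¹⁰–10⁻⁶ M or 10⁻⁸–10⁻⁴ M, were used to build dose-response curves. GI₅₀ is the concentration giving 50% growth inhibition relative to control.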

DMS-114 = experiment: Growth inhibition of human DMS-114 cells measured after 48 hrs by sulforhodamine B assay; format: functional; procedure, shortened: as §1
SF-295 = experiment: Growth inhibition of human SF-295 cells measured after 48 hrs by sulforhodamine B assay; format: functional; procedure, shortened: as §1
OVCAR-4 = experiment: Growth inhibition of human OVCAR-4 cells measured after 48 hrs by sulforhodamine B assay; format: functional; procedure, shortened: as §1
[1] = Growth inhibition of human HBC5 cells measured after 48 hrs by sulforhodamine B assay; format: functional; procedure, shortened: as §1
SNB-75 = experiment: Growth inhibition of human SNB-75 cells measured after 48 hrs by sulforhodamine B assay; format: functional; procedure, shortened: as §1
NCI-H226 = experiment: Growth inhibition of human NCI-H226 cells measured after 48 hrs by sulforhodamine B assay; format: functional; procedure, shortened: as §1
LOX IMVI = experiment: Growth inhibition of human LOX IMVI cells measured after 48 hrs by sulforhodamine B assay; format: functional; procedure, shortened: as §1
NCI-H23 = experiment: Growth inhibition of human NCI-H23 cells measured after 48 hrs by sulforhodamine B assay; format: functional; procedure, shortened: as §1
DMS-273 = experiment: Growth inhibition of human DMS-273 cells measured after 48 hrs by sulforhodamine B assay; format: functional; procedure, shortened: as §1
OVCAR-3 = experiment: Growth inhibition of human OVCAR-3 cells measured after 48 hrs by sulforhodamine B assay; format: functional; procedure, shortened: as §1
MDA-MB-231 = experiment: Growth inhibition of human MDA-MB-231 cells measured after 48 hrs by sulforhodamine B assay; format: functional; procedure, shortened: as §1
KM12 = experiment: Growth inhibition of human KM12 cells measured after 48 hrs by sulforhodamine B assay; format: functional; procedure, shortened: as §1
MKN-45 = experiment: Growth inhibition of human MKN-45 cells measured after 48 hrs by sulforhodamine B assay; format: functional; procedure, shortened: as §1
U-251 = experiment: Growth inhibition of human U-251 cells measured after 48 hrs by sulforhodamine B assay; format: functional; procedure, shortened: as §1
SK-OV-3 = experiment: Growth inhibition of human SK-OV-3 cells measured after 48 hrs by sulforhodamine B assay; format: functional; procedure, shortened: as §1
RXF 631 = experiment: Growth inhibition of human RXF 631 cells measured after 48 hrs by sulforhodamine B assay; format: functional; procedure, shortened: as §1
[2] = Growth inhibition of human HBC4 cells measured after 48 hrs by sulforhodamine B assay; format: functional; procedure, shortened: as §1
MKN-74 = experiment: Growth inhibition of human MKN-74 cells measured after 48 hrs by sulforhodamine B assay; format: functional; procedure, shortened: as §1
MCF7 = experiment: Growth inhibition of human MCF7 cells measured after 48 hrs by sulforhodamine B assay; format: functional; procedure, shortened: as §1
HT-29 = experiment: Growth inhibition of human HT-29 cells measured after 48 hrs by sulforhodamine B assay; format: functional; procedure, shortened: as §1
NCI-H460 = experiment: Growth inhibition of human NCI-H460 cells measured after 48 hrs by sulforhodamine B assay; format: functional; procedure, shortened: as §1
HCT-116 = experiment: Growth inhibition of human HCT-116 cells measured after 48 hrs by sulforhodamine B assay; format: functional; procedure, shortened: as §1
A549 = experiment: Growth inhibition of human A549 cells measured after 48 hrs by sulforhodamine B assay; format: functional; procedure, shortened: as §1
SNB-78 = experiment: Growth inhibition of human SNB-78 cells measured after 48 hrs by sulforhodamine B assay; format: functional; procedure, shortened: as §1
NCI-H522 = experiment: Growth inhibition of human NCI-H522 cells measured after 48 hrs by sulforhodamine B assay; format: functional; procedure, shortened: as §1
MKN-1 = experiment: Growth inhibition of human MKN-1 cells measured after 48 hrs by sulforhodamine B assay; format: functional; procedure, shortened: as §1
SF-539 = experiment: Growth inhibition of human SF-539 cells measured after 48 hrs by sulforhodamine B assay; format: functional; procedure, shortened: as §1
[3] = biological target: T1, Protein deacetylase HDAC6 (Mus musculus, UniProt Q9Z2V5); experiment: Inhibition of mouse HDAC6 expressed in 293T cells using Ac-KGLGK(Ac)-MCA as substrate incubated for 30 mins in presence of 0.1 mM DTT by fluorescence plate reader assay; set-up: species or system HEK293T
T1 sequence (Q9Z2V5 whole entry): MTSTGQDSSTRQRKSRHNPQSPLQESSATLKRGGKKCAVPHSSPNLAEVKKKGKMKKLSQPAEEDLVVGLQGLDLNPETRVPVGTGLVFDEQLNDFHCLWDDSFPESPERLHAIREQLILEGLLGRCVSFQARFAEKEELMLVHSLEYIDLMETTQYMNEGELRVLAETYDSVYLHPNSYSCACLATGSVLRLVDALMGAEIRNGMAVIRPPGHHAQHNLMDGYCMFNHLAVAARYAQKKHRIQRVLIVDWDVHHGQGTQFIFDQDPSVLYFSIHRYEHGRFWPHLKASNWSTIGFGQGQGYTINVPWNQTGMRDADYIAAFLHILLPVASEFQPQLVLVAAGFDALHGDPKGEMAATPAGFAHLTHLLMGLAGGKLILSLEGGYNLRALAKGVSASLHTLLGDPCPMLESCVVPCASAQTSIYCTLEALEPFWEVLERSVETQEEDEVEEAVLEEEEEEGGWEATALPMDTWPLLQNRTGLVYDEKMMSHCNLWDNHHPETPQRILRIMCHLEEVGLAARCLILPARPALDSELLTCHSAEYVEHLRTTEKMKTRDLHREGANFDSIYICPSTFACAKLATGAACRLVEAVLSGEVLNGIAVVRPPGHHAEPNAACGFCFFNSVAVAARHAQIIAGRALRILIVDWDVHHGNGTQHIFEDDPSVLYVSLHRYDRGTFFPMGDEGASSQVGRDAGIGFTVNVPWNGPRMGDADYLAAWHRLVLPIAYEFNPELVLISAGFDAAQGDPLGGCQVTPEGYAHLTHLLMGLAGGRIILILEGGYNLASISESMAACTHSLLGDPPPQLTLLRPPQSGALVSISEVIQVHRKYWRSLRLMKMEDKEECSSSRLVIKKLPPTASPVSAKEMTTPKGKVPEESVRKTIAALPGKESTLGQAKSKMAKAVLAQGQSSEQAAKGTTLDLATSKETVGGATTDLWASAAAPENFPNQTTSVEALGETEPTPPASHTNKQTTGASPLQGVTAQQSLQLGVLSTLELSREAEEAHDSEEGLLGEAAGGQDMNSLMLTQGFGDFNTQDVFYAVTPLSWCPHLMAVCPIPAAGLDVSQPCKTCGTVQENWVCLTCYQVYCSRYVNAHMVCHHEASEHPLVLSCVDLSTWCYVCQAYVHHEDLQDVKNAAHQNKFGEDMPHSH
Procedure, shortened: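 HDAC enzyme assay run in the presence of 0.1 mM dithiothreitol (DTT); IC₅₀ determined.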

HCC 2998 = experiment: Growth inhibition of human HCC 2998 cells measured after 48 hrs by sulforhodamine B assay; format: functional; procedure, shortened: as §1
[4] = Selectivity index, ratio of IC50 for mouse HDAC6 expressed in 293T cells to IC50 for human HDAC1 expressed in 293T cells using Ac-KGLGK(Ac)-MCA as substrate incubated for 30 mins in presence of 0.1 mM DTT by fluorescence plate reader assay; conditions: 0.5 h
Procedure, shortened: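 Ratio of HDAC6 IC₅₀ to HDAC1 IC₅₀, taken as selectivity for class I HDAC1 over class II HDAC6. Both enzyme assays were run in the presence of 0.1 mM DTT.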

OVCAR-8 = experiment: Growth inhibition of human OVCAR-8 cells measured after 48 hrs by sulforhodamine B assay; format: functional; procedure, shortened: as §1
OVCAR-5 = experiment: Growth inhibition of human OVCAR-5 cells measured after 48 hrs by sulforhodamine B assay; format: functional; procedure, shortened: as §1
PC-3 = experiment: Growth inhibition of human PC-3 cells measured after 48 hrs by sulforhodamine B assay; format: functional; procedure, shortened: as §1
MKN-7 = experiment: Growth inhibition of human MKN-7 cells measured after 48 hrs by sulforhodamine B assay; format: functional; procedure, shortened: as §1
HCT-15 = experiment: Growth inhibition of human HCT-15 cells measured after 48 hrs by sulforhodamine B assay; format: functional; procedure, shortened: as §1
DU-145 = experiment: Growth inhibition of human DU-145 cells measured after 48 hrs by sulforhodamine B assay; format: functional; procedure, shortened: as §1
[5] = Growth inhibition of human BSY1 cells measured after 48 hrs by sulforhodamine B assay; format: functional; conditions: BSY-1; procedure, shortened: as §1
SF-268 = experiment: Growth inhibition of human SF-268 cells measured after 48 hrs by sulforhodamine B assay; format: functional; procedure, shortened: as §1
MKN-28 = experiment: Growth inhibition of human MKN-28 cells measured after 48 hrs by sulforhodamine B assay; format: functional; procedure, shortened: as §1
Histone deacetylase 1 = Histone deacetylase 1 (Homo sapiens, UniProt Q13547); experiment: Inhibition of human HDAC1 expressed in 293T cells using Ac-KGLGK(Ac)-MCA as substrate incubated for 30 mins in presence of 0.1 mM DTT by fluorescence plate reader assay; set-up: species or system HEK293T
Histone deacetylase 1, sequence (Q13547 whole entry): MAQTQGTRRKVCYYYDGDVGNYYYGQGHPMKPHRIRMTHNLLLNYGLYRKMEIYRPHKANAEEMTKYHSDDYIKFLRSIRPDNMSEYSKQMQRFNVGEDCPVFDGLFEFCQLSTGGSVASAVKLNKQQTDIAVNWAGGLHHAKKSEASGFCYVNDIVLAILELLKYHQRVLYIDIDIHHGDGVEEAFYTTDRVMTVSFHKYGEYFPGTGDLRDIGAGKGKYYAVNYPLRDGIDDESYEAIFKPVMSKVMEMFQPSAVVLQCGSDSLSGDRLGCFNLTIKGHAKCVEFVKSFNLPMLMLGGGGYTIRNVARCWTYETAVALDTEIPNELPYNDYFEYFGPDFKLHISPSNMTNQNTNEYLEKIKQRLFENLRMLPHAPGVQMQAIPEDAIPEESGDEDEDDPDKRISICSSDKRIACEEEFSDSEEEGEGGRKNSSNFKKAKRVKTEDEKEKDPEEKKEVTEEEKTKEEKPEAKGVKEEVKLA

St-4 = experiment: Growth inhibition of human St-4 cells measured after 48 hrs by sulforhodamine B assay; format: functional; procedure, shortened: as §1

CC(C)[C@H]1NC(=O)C[C@H]2/C=C/CCSSC[C@@H](NC1=O)C(=O)N[C@@H](Cc1ccccc1)C(=O)NCC(=O)O2
GI50 (ACHN): 11000 nM | GI50 (DMS-114): 620 nM | GI50 (SF-295): 1800 nM | GI50 (OVCAR-4): 1900 nM | GI50 [1]: 1900 nM | GI50 (SNB-75): 1300 nM | GI50 (NCI-H226): 1200 nM | GI50 (LOX IMVI): 160 nM | GI50 (NCI-H23): 1100 nM | GI50 (DMS-273): 1500 nM | GI50 (OVCAR-3): 1100 nM | GI50 (MDA-MB-231): 1200 nM | GI50 (KM12): 740 nM | GI50 (MKN-45): 1800 nM | GI50 (U-251): 1500 nM | GI50 (SK-OV-3): 1200 nM | GI50 (RXF 631): 1800 nM | GI50 [2]: 690 nM | GI50 (MKN-74): 500 nM | GI50 (MCF7): 1900 nM | GI50 (HT-29): 570 nM | GI50 (NCI-H460): 1100 nM | GI50 (HCT-116): 250 nM | GI50 (A549): 880 nM | GI50 (SNB-78): 540 nM | GI50 (NCI-H522): 200 nM | GI50 (MKN-1): 290 nM | GI50 (SF-539): 860 nM | IC50 [3]: 355 nM | GI50 (HCC 2998): 1100 nM | Ratio IC50 [4]: 9 | GI50 (OVCAR-8): 1400 nM | GI50 (OVCAR-5): 1400 nM | GI50 (PC-3): 1100 nM | GI50 (MKN-7): 1900 nM | GI50 (HCT-15): 26000 nM | GI50 (DU-145): 590 nM | GI50 [5]: 1300 nM | GI50 (SF-268): 220 nM | GI50 (MKN-28): 2100 nM | IC50 (Histone deacetylase 1): 40.8 nM | GI50 (St-4): 2000 nM
